Experimental data reported in ChEMBL document CHEMBL4619791, “3-Difluoroalkyl Quaternary Oxindoles Inhibit Macrophage Pyroptosis by Blocking Inflammasome Recruitment of Caspase-1” (ACS Med Chem Lett, 2020).
Activity calls are given as the source filed them. No cut-off for these calls is given here.

Legend:
[1] = tested on: J774.A1; assay: Inhibition of pyroptosis in LPS-primed immortalized mouse […] cells followed by subsequent nigericin stimulation by imaging analysis; format: functional, cell-based
[2] = tested on: J774.A1; assay: Inhibition of pyroptosis in LPS-primed immortalized mouse […] cells assessed as reduction in nigericin-induced IL-beta secretion by imaging analysis; format: functional
[3] = Toxicity in zebrafish embryo; parameters: species or system Danio rerio; conditions: in vivo
Summary of the method: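 Zebrafish embryos exposed to compound. EC100 is the concentration at which all treated embryos show early lethality, embryonic defects or developmental delay.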

[4] = target: T1, Caspase-1 (Homo sapiens) (UniProt P29466); assay: Inhibition of pronase-mediated caspase-1 degradation in HEK293 cell lysate at 5 uM measured after 30 mins by DARTS based Western blot analysis; format: cell-free
T1 sequence (whole entry): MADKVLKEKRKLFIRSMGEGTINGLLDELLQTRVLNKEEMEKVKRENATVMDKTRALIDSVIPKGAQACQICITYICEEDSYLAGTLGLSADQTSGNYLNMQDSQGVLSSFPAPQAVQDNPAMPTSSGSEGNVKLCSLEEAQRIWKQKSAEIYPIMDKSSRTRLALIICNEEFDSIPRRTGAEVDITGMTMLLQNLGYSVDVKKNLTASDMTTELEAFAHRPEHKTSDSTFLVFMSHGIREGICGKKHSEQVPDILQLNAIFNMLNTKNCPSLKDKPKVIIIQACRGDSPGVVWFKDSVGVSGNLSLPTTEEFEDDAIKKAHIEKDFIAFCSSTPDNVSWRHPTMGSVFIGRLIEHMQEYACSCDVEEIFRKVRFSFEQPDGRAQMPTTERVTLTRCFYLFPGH
Summary of the method: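 DARTS assay: cell lysates pretreated with compound, then digested with different Pronase concentrations. Caspase-1 stability read by immunoblot against a histone H3 control.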

inhibition [4] | SMILES | EC50 [1] [µM] | Activity [2] [pg/mL] | EC100 [3] [µM]
– | CCOC(CN1C(=O)C(NC(=O)OC(C)(C)C)(C(F)(F)C(=O)c2ccc(OC)cc2)c2ccccc21)OCC (stereo not drawn) | 17.5 | 202.6 | > 50
– | N#CC(C#N)C1(C(F)(F)C(=O)c2ccc(Cl)cc2)C(=O)Nc2ccccc21 (stereo not drawn) | – | 252.29 | 20
inactive | CN1C(=O)C(NC(=O)OC(C)(C)C)(C(F)(F)C(=O)c2ccccc2)c2ccccc21 (stereo not drawn) | – | 232.64 | > 50
– | CCOC(CN1C(=O)C(NC(=O)OC(C)(C)C)(C(F)(F)C(=O)c2ccccc2)c2ccccc21)OCC (stereo not drawn) | 9.5 | 222.04 | 50
– | CC(C)(C)OC(=O)NC1(C(F)(F)C(=O)c2ccccc2)C(=O)Nc2ccccc21 (stereo not drawn) | – | 240.83 | > 50
